Published values gathered from unrelated publications.
Protocols differ between the studies behind these lines.
Target: Activin receptor type-1B (ACVR1B, Homo sapiens, UniProt P36896)
Sequence (P36896 24-505, as in one of the studies): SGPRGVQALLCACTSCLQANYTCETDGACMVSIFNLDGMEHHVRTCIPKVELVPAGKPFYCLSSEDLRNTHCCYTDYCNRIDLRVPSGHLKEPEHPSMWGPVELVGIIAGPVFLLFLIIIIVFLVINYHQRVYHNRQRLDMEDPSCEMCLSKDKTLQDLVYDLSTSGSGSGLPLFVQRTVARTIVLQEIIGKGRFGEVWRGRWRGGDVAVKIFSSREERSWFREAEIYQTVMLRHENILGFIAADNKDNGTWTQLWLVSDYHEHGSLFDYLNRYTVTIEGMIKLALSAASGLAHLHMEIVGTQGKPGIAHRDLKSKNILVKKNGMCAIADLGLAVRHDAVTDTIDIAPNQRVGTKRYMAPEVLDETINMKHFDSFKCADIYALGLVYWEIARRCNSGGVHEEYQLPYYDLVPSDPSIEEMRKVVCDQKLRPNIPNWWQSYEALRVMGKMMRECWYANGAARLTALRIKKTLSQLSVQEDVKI

SMILES | effect on | mode | method | concentration | measurement | value
CN(C)C1CCN(CC#Cc2nn(C3CCCC3)c3nc(NCc4ccccc4)ncc23)C1 (stereo not drawn) | enzyme activity | inhibitor | FRET | 0.1 µM | inhibition | 0%
CS(=O)(=O)c1cc(C2(NC(=O)c3cncc4c3cnn4-c3ccc(F)cc3)CC2)ccn1 | cell-free assay | – | competition with immobilised ligand | 1 µM | remaining binding | 100%
CC(C)(C)c1nc2c(s1)c1nc(N)ncc1c1ccc(NS(=O)(=O)c3c(F)cccc3F)c(F)c12 | enzyme activity | inhibitor | radiometric | 1 µM | remaining activity | 84%
CN1CCC2(CC1)NC(=O)c1c(c3ccc(Cl)c(Cl)c3n1C)C2C#N (racemic) | thermal stability | – | DSF | 10 µM | ΔTm | 0.3 °C
CN1CCN(c2cnc3c(C4CCN(C(=O)c5ccc(OC(F)(F)F)cc5N)CC4)ncnc3c2)CC1 | cell-free assay | – | competition with immobilised ligand | 1 µM | remaining binding | 79%
O=C(Nc1cnn(-c2csc(C(=O)NC3COC3)c2)c1)Nc1ccccc1Cl | enzyme activity | inhibitor | – | 5 µM | remaining activity | 124%
O=C(NC[C@@H]1[C@H]2CN(C(=O)OCc3cc(C(F)(F)F)cc(C(F)(F)F)c3)C[C@@H]12)c1ccc2[nH]nnc2c1 | cell-free assay | – | competition with immobilised ligand | 1 µM | remaining binding | 100%
COc1cc(-c2cc(-c3ccc(N4CCNCC4)cc3)cnc2C)cc(OC)c1OC | enzyme activity | inhibitor | – | 0.1 µM | inhibition | 9%
COc1cc2ncnc(Nc3ccc(Oc4ccccc4)cc3C)c2cc1OC | enzyme activity | inhibitor | – | 1 µM | inhibition | -2%
CN([C@@H]1CCc2c(CC(=O)O)c3cc(S(C)(=O)=O)ccc3n2C1)S(=O)(=O)c1ccc(F)cc1 | cell-free assay | – | competition with immobilised ligand | 1 µM | remaining binding | 99%
Cc1cnc(NC2CCOCC2)nc1-n1cnc(C(=O)NC(CN)c2cc(F)cc(Cl)c2)c1 (stereo not drawn) | enzyme activity | inhibitor | radiometric | 1 µM | remaining activity | 109%
Cn1c2c(c3ccc(Cl)c(Cl)c31)C(C#N)C1(CCNCC1)NC2=O (racemic) | thermal stability | – | DSF | 10 µM | ΔTm | -0.1 °C
CNCc1ccccc1-c1csc([C@H](C)Nc2nc(C)nc3cc(OC)c(OC)cc23)c1 | cell-free assay | – | competition with immobilised ligand | 1 µM | remaining binding | 100%
CCCOc1ccc(OC)c(F)c1C(=O)c1ccc(C(=O)N[C@@H]2CNC[C@H]2NC(=O)c2ccc3[nH]ncc3c2)cc1 | enzyme activity | inhibitor | – | 10 µM | remaining activity | 91%
Cc1ccc(NC(=O)c2ccc(C)c(C(F)(F)F)c2)cc1C#Cc1nn(C2CCC(O)CC2)c2ncnc(N)c12 (stereo not drawn) | cell-free assay | – | – | 10 µM | remaining signal | 79%
O=C1NC(=O)c2cc(Nc3ccc(F)cc3)c(Nc3ccc(F)cc3)cc21 | cell-free assay | – | – | 0.5 µM | remaining signal | 94.2%
CCN(CC)c1ccc(C2=NNC(=O)CC2C)cc1[N+](=O)[O-] (stereo not drawn) | enzyme activity | inhibitor | – | 10 µM | remaining activity | 109%
O=C(Nc1cnn(-c2csc(C(=O)NC3COC3)c2)c1)Nc1c(F)cccc1Cl | enzyme activity | inhibitor | – | 5 µM | remaining activity | 82%
O=C(CSc1nc2nccnc2c(=O)n1CCc1ccccc1)Nc1nccs1 | enzyme activity | inhibitor | – | 10 µM | inhibition | 4%
CCN1CCC2(CC1)NC(=O)c1c(c3ccc(Cl)c(Cl)c3n1C)C2C#N (racemic) | thermal stability | – | DSF | 10 µM | ΔTm | 0 °C
Cc1ccc(Nc2nccc(N(C)c3ccc4c(C)n(C)nc4c3)n2)cc1S(N)(=O)=O | cell-free assay | inhibitor | – | 0.3 µM | inhibition | -22%
CCN(CC)CCNC(=O)c1c(C)[nH]c(/C=C2\C(=O)Nc3ccc(F)cc32)c1C | cell-free assay | – | – | 0.5 µM | remaining signal | 101%
CNC(=O)c1cc(Oc2ccc(NC(=O)Nc3ccc(Cl)c(C(F)(F)F)c3)cc2)ccn1 | cell-free assay | inhibitor | – | 10 µM | inhibition | 17%
Cn1c2c(Cl)c(Cl)ccc2c2cc[nH]c(=O)c21 | thermal stability | – | DSF | 10 µM | ΔTm | 3.1 °C
Cn1nc(C(=O)NCc2ccc(C(=O)O)cc2)cc1-c1ccc2[nH]ccc2c1 | cell-free assay | – | competition with immobilised ligand | 0.1 µM | remaining binding | 83%
Cc1cc(NC(=O)c2cccc3cc(-c4cccc5[nH]nc(N)c45)ccc23)ccc1F | enzyme activity | inhibitor | – | 0.1 µM | activity vs control | 103%
O=C(Nc1ccc(Oc2ccc(F)cc2)cc1)N1CCc2ncccc2[C@H]1c1ccc(F)cc1 | cell-free assay | – | competition with immobilised ligand | 1 µM | remaining binding | 94%
N#CCCc1ccc2c(c1)-c1[nH]c3ccc([N+](=O)[O-])cc3c1CC(=O)N2 | cell-free assay | – | – | 0.5 µM | remaining signal | 110%
CO[C@@H](C)c1c(Nc2ccc([C@H](N(C)C(=O)C3CCS(=O)(=O)CC3)C(F)(F)F)cc2)cnc2cc(Cl)nn12 | cell-free assay | – | competition with immobilised ligand | 1 µM | remaining binding | 72%
Cn1c2c(Cl)c(Cl)ccc2c2cc(N)[nH]c(=O)c21 | thermal stability | – | DSF | 10 µM | ΔTm | 3.9 °C
